The record followed here is ChEMBL document CHEMBL2331392, “Antiviral phenolic compounds from Arundina gramnifolia” (J Nat Prod, 2013).

≈ marks a conversion by molar mass, not a printed value.

The subject of data set [1] is Tobacco mosaic virus. Put plainly: Antiviral activity against TMV strain U1 infected in Nicotiana glutinosa leaves assessed as decrease in number of local leaf lesions incubated with virus for 30 mins prior to inoculation on leaves measured 3 to 4 days post-viral infection by half-leaf method. In kind it is functional, organism-based. A digest of the protocol:
(§1)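 Half-leaf assay on N. glutinosa. TMV U1 was multiplied in N. tabacum cv. K326, purified, and set to 20 mg/mL by UV absorbance at 260 nm. Compounds were dissolved in DMSO and diluted with water. Virus and compound were mixed for 30 min and applied to the left leaf half; the right half got virus plus matched DMSO. Ningnanmycin served as positive control. Three leaf blades per compound. Inhibition % = (C−T)/C×100 from mean local lesion counts.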

Data set [2] in a line: Therapeutic index, ratio of CC50 for human C8166 cells to EC50 for HIV-1 3B infected in human C8166 cells. In kind it is cell-based. The conditions noted are these: C8166 cells (CC50) and HIV-1 3B infected C8166 cells (EC50). In a few lines: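 CC50 came from MTT cytotoxicity on C8166 cells. EC50 came from inhibition of HIV-1 cytopathic effect in C8166 cells. Azidothymidine was the positive control. The index is CC50 divided by EC50.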

Data set [3] relates to Human immunodeficiency virus 1. The data set can be described thus: Antiviral activity against HIV-1 3B infected in human C8166 cells assessed as inhibition of syncytia formation after 3 days. Format: functional, organism-based. Particulars: Human immunodeficiency virus 1, 3B, C8166, 72 h.
The test system of data set [4] is Tobacco mosaic virus. Put plainly: Antiviral activity against TMV strain U1 infected in compound-pretreated Nicotiana glutinosa leaves assessed as inhibition of viral infection at 20 uM incubated with leaf for 6 hrs prior to viral inoculation. In kind it is functional. In a few lines: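 Protection assay with TMV U1 on tobacco leaves. Leaves were pretreated with compound at 20 μM for 6 h before virus inoculation. Compounds were dissolved in DMSO and diluted with water; a DMSO solution served as negative control and ningnanmycin as positive control. Inhibition rates are mean ± SD, n = 3.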

Data set [5] is described as follows: Cytotoxicity against human C8166 cells assessed as inhibition of cell viability after 3 days by MTT assay. In kind it is cell-based. A digest of the protocol:
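C8166 cells tested with the MTT method. Cytotoxicity reported as CC50. Azidothymidine ran alongside as positive control.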
In general terms: Tetrazolium dyes change colour on reduction, which living cells bring about.

Data set [6] concerns Tobacco mosaic virus. The data set can be described thus: Antiviral activity against TMV strain U1 infected in Nicotiana glutinosa leaves assessed as decrease in number of local leaf lesions at 20 uM incubated with virus for 30 mins prior to inoculation on leaves measured 3 to 4 days post-viral infection by half-leaf method. In kind it is functional. A digest of the protocol: as §1

In the case of `COc1cc(O)cc2c1-c1c(O)ccc(O)c1C2=O`, in the data set on Tobacco mosaic virus [1], the IC50 came to 98.3 µM. Moreover, the selectivity ratio in data set [2] amounted to 19.3. Besides, the concentration giving a half-maximal response (EC50) in data set [3] came to 5.47 µg/mL (≈ 21.2 µM). For the same compound, the inhibition at 20 µM in the data set with Tobacco mosaic virus [4] was determined as 16.7%; with Tobacco mosaic virus [6], 17.4%. For the same compound, in data set [5], the CC50 at 72 h came to 105 µg/mL (≈ 408 µM).
With `COc1cc(O)cc2c1-c1c(O)cc(O)cc1C2=O`, in data set [2], the selectivity ratio stood at 31.8. Besides, the EC50 in data set [3] amounted to 2.73 µg/mL (≈ 10.6 µM). In addition, the CC50 at 72 h in data set [5] amounted to 86.7 µg/mL (≈ 336 µM). Further, the inhibition at 20 µM with Tobacco mosaic virus [6] is 7.9%.
As for `COc1ccc(/C=C/Cc2ccc(O)c(OC)c2OC)cc1O` [CANDENATENIN A], in the data set on Tobacco mosaic virus [1], the IC50 amounted to 70.6 µM. The selectivity ratio in data set [2] came out at 44.3. For the same compound, the EC50 in data set [3] came to 3.28 µg/mL (≈ 10.4 µM). Further, the inhibition at 20 µM with Tobacco mosaic virus [4] came to 24%; in the data set with Tobacco mosaic virus [6] it was 21.2%. For the same compound, the CC50 at 72 h in data set [5] was found to be 145 µg/mL (≈ 459 µM).
For `C/C=C/c1cc(OC)c(OC)cc1C(=O)c1cc(OC)c(OC)c(OC)c1` [GRAMNIPHENOL B], the selectivity ratio in data set [2] was 106. Moreover, in data set [3], the EC50 came to 1.27 µg/mL (≈ 3.41 µM). Also, the CC50 at 72 h in data set [5] is 134 µg/mL (≈ 361 µM).
For `COc1ccc2c(c1)C=C[C@@H](c1ccc(O)c(C(=O)CCO)c1OC)O2` [GRAMNIPHENOL C], the IC50 in the data set with Tobacco mosaic virus [1] amounted to 20.8 µM. In addition, the selectivity ratio in data set [2] was 44.3. In addition, the EC50 in data set [3] came to 3.28 µg/mL (≈ 9.2 µM). Also, the inhibition at 20 µM was 56.3% in the data set on Tobacco mosaic virus [4] and 48.2% with Tobacco mosaic virus [6]. Further, in data set [5], the CC50 at 72 h was 145 µg/mL (≈ 407 µM).
As for `C=C(C)[C@H](O)COc1cc(OC)c2c(c1)C(=O)c1c(O)ccc(O)c1-2` [GRAMNIPHENOL D], the IC50 in the data set with Tobacco mosaic virus [1] came to 129 µM. Besides, the selectivity ratio in data set [2] is > 137. For the same compound, the EC50 in data set [3] amounted to 1.46 µg/mL (≈ 4.26 µM). Also, the inhibition at 20 µM with Tobacco mosaic virus [4] worked out at 11.4%; in the data set with Tobacco mosaic virus [6] it was 13.3%. Also, the CC50 at 72 h in data set [5] was > 200 µg/mL.
Turning to `C=C(C)[C@H](O)COc1cc(OC)c2c(c1)C(=O)c1cc(O)cc(O)c1-2` [GRAMNIPHENOL E], the selectivity ratio in data set [2] was > 127. Further, the EC50 in data set [3] came to 1.58 µg/mL (≈ 4.62 µM). Moreover, the CC50 at 72 h in data set [5] was > 200 µg/mL. In addition, the inhibition at 20 µM in the data set with Tobacco mosaic virus [6] was 7.16%.
Regarding `CC1(C)C=Cc2cc3cc(-c4ccc(O)cc4)oc3cc2O1` [GRAMNIPHENOL F], the IC50 in the data set with Tobacco mosaic virus [1] was found to be 40.8 µM. Besides, the selectivity ratio in data set [2] turned out to be 19.6. Moreover, in data set [3], the EC50 worked out at 5.22 µg/mL (≈ 17.9 µM). Also, the inhibition at 20 µM in the data set on Tobacco mosaic virus [4] came out at 33.8%; with Tobacco mosaic virus [6], 35.8%. The CC50 at 72 h in data set [5] amounted to 102 µg/mL (≈ 351 µM).
Turning to `COc1ccc(-c2cc3cc4c(cc3o2)OC(C)(C)C=C4)cc1` [GRAMNIPHENOL G], the IC50 with Tobacco mosaic virus [1] came out at 57.7 µM. For the same compound, the selectivity ratio in data set [2] is 13.9. Besides, the EC50 in data set [3] came to 6.38 µg/mL (≈ 20.8 µM). Further, the results for the inhibition at 20 µM with Tobacco mosaic virus [4] and in the data set on Tobacco mosaic virus [6] were 36.1% and 32.1%, respectively. Moreover, in data set [5], the CC50 at 72 h came out at 88.7 µg/mL (≈ 290 µM).
As for `Oc1cc(O)cc(-c2cc3ccc(O)cc3o2)c1` [MORACIN M], the IC50 in the data set on Tobacco mosaic virus [1] was 128 µM. Also, the selectivity ratio in data set [2] was 12.5. For the same compound, the EC50 in data set [3] was found to be 4.59 µg/mL (≈ 18.9 µM). Also, the results for the inhibition at 20 µM in the data set on Tobacco mosaic virus [4] and in the data set on Tobacco mosaic virus [6] were 10.2% and 13.2%, respectively. The half-maximal cytotoxic concentration (CC50) at 72 h in data set [5] turned out to be 57.4 µg/mL (≈ 237 µM).
`CNCC(=O)N[C@@H](CO)C(=O)N[C@H]1[C@H](O)[C@@H](O)[C@H](n2ccc(N)nc2=O)O[C@@H]1C(N)=O` [NINGNANMYCIN]: the IC50 in the data set on Tobacco mosaic virus [1] is 42.2 µM. In addition, the inhibition at 20 µM in the data set with Tobacco mosaic virus [4] turned out to be 30%; with Tobacco mosaic virus [6], 31.8%.
Take `Cc1cn([C@H]2C[C@H](N=[N+]=[N-])[C@@H](CO)O2)c(=O)[nH]c1=O` [ZIDOVUDINE]: the selectivity ratio in data set [2] is > 5880. Further, the CC50 at 72 h in data set [5] is > 200 µg/mL.

Broadly, the IC50 is the concentration at which inhibition is half-maximal. Usually EC50 stands for the concentration at which the effect is half-maximal. Broadly, the inhibition is the relative decrease from the control value, in per cent. The term CC50 denotes the concentration that lowers cell viability or growth by half.
